Active and inactive are the calls of the source. No cut-off for these calls is given here.
What was measured:
[1] = target: T1, Growth hormone secretagogue receptor type 1 (Homo sapiens, UniProt Q92847); test: Inverse agonist activity at human ghrelin receptor expressed in HEK293 cells assessed as inhibition of ghrelin-induced europium-labeled GTP-gamma-S binding by DELFIA; assay type: cell-based
Summary of the method: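 GTP-γ-S functional assay run in agonist/antagonist/inverse-agonist mode. Minimum percent effect is reported, with negative values denoting inverse agonism. Values are geometric means ± standard error of ≥3 measurements unless noted.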

[2] = target: T2, Muscarinic acetylcholine receptor M2 (Homo sapiens) (UniProt P08172); test: Antagonist activity at muscarinic M2 receptor (unknown origin) expressed in CHO-K1 CHRM2 beta-arrestin cells assessed as inhibition of oxotremorine S-induced effect after 90 mins; assay type: cell-based
T2 sequence (whole entry): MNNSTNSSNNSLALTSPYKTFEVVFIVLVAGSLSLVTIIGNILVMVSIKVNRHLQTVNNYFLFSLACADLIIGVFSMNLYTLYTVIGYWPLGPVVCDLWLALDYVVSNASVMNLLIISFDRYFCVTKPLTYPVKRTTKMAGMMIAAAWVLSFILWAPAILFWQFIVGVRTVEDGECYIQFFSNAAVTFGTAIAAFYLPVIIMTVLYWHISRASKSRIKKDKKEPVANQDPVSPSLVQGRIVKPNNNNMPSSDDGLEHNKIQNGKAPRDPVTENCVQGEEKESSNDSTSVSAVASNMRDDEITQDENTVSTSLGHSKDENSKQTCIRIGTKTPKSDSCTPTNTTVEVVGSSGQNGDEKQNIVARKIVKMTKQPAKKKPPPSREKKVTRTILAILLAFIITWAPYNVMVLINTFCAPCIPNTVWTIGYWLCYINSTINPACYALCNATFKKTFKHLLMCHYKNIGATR
Summary of the method: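 Antagonist mode in a β-arrestin PathHunter format. Kb was determined in the presence of an EC80 concentration of the agonist oxotremorine.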

[3] = system: MDCK; test: Efflux ratio of permeability from basolateral to apical over apical to basolateral side in MDCK cells expressing human MDR1; settings: dog
[4] = Apparent intrinsic clearance in human liver microsomes; assay type: ADME; settings: read-out: CLH
Summary of the method: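 Apparent intrinsic clearance in human liver microsomes, expressed as mL/min/kg. Values are uncorrected for fraction unbound.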

[5] = Apparent permeability of the compound in MDCK2 cells; assay type: ADME, cell-based, Canis lupus familiaris, MDCK-II; settings: dog, mdck
Summary of the method: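 Passive permeability (Papp, 10–6 cm/s) measured in low-efflux MDCKII cells.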

[6] = organism: Homo sapiens; test: Selectivity ratio of pKb for muscarinic M2 receptor (unknown origin) expressed in CHO-K1 CHRM2 beta-arrestin cells to Ki for human ghrelin receptor expressed; assay type: cell-based
Summary of the method: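 Ratio of the M2 Kb (β-arrestin PathHunter antagonist format, EC80 oxotremorine) over the human ghrelin receptor functional Ki (GTP-γ-S assay).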

[7] = target: T3, 5-hydroxytryptamine receptor 2B (Homo sapiens, UniProt P41595); test: Inhibition of 5HT2B receptor (unknown origin)
T3 sequence (P41595 whole entry): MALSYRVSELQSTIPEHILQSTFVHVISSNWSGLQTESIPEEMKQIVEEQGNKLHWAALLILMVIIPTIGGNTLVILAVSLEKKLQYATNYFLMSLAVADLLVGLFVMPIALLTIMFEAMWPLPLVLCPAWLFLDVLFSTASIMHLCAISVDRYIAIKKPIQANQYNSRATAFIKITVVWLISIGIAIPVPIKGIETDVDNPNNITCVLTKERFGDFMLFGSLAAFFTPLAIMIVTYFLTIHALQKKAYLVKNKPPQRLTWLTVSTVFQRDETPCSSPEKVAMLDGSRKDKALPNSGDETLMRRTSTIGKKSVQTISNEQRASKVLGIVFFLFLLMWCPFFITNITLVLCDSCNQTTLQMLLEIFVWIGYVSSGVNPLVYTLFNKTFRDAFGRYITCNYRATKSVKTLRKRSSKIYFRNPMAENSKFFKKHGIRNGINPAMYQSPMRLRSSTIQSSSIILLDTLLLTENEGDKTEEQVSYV

[8] = target: T1, Growth hormone secretagogue receptor type 1; test: Displacement of [125I]ghrelin from human ghrelin receptor expressed in HEK293 cells after 8 hrs by scintillation proximity assay; assay type: cell-based
Summary of the method: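 Human ghrelin receptor binding measured by scintillation proximity assay. Values are geometric means of at least 3 measurements, unless noted otherwise.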

[9] = Oral absorption in portal vein cannulated rat at 10 mg/kg, po; assay type: ADME, organism-based; parameters: dose 10 mg/kg, route oral; settings: in vivo
[10] = target: T3, 5-hydroxytryptamine receptor 2B; test: Antagonist activity at 5HT2B receptor (unknown origin)
[11] = target: T3, 5-hydroxytryptamine receptor 2B; test: Agonist activity at 5HT2B receptor (unknown origin)
[12] = target: Voltage-gated inwardly rectifying potassium channel KCNH2 (Homo sapiens, UniProt Q12809); test: Inhibition of human ERG
Sequence of Voltage-gated inwardly rectifying potassium channel KCNH2 (Q12809 whole entry): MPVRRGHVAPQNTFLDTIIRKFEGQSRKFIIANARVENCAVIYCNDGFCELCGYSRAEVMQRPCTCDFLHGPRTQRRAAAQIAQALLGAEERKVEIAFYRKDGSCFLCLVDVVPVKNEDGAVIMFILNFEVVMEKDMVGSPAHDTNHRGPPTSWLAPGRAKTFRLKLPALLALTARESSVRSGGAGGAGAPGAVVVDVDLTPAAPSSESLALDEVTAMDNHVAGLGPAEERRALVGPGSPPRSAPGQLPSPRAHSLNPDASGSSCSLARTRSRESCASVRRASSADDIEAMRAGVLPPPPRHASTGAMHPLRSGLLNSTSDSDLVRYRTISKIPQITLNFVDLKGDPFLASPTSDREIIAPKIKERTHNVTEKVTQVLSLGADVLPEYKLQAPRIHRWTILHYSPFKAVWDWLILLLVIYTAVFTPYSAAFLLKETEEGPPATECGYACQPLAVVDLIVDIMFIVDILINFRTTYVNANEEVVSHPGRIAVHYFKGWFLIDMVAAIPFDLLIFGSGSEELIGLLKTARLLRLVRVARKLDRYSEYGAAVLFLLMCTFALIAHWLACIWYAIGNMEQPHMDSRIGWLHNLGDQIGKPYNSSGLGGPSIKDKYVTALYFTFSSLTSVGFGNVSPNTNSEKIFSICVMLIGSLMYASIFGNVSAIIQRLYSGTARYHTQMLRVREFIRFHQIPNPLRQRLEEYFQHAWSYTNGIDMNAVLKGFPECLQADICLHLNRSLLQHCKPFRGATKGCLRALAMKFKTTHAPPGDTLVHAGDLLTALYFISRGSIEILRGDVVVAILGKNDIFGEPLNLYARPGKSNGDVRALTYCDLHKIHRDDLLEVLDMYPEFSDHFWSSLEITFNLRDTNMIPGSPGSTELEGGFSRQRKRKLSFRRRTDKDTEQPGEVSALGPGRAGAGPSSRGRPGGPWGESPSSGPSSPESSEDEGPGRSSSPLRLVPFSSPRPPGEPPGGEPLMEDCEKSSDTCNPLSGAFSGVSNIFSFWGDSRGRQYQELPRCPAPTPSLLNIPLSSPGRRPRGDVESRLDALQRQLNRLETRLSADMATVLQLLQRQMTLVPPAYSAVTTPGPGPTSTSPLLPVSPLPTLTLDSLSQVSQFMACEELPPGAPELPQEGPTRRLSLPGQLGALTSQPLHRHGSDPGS

[13] = target: T4, D(4) dopamine receptor (Homo sapiens) (UniProt P21917); test: Activity at dopamine D4 receptor (unknown origin) at 10 uM
T4 sequence (whole entry): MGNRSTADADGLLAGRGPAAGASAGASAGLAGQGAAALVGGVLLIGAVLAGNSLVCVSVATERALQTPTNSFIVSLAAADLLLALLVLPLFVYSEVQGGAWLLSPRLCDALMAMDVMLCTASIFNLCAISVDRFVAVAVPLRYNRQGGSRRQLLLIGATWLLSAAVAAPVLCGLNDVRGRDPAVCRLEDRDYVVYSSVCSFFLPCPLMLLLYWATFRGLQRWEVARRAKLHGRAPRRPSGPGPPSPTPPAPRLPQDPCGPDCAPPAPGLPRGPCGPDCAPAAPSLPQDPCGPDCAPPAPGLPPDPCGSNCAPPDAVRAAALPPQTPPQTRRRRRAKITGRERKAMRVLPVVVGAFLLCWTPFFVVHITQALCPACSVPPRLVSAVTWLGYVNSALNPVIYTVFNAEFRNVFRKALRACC

[14] = target: T5, Alpha-2A adrenergic receptor (Homo sapiens) (UniProt P08913); test: Activity at adrenergic alpha2A receptor (unknown origin) at 10 uM
T5 sequence (whole entry): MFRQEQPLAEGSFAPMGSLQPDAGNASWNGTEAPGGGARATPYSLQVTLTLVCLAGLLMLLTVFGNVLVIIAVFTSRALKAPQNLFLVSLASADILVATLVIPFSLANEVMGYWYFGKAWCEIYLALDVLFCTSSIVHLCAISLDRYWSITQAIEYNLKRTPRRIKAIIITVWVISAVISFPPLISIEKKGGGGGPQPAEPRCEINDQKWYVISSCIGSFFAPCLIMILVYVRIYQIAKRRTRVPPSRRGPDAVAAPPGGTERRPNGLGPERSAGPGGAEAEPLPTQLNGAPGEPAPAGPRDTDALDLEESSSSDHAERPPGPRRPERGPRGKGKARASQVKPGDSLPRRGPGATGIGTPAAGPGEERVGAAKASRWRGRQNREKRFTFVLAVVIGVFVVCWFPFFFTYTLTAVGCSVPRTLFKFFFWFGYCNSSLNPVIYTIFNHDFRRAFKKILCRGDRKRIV

[15] = target: T6, Alpha-2C adrenergic receptor (Homo sapiens) (UniProt P18825); test: Activity at adrenergic alpha2C receptor (unknown origin) at 10 uM
T6 sequence (whole entry): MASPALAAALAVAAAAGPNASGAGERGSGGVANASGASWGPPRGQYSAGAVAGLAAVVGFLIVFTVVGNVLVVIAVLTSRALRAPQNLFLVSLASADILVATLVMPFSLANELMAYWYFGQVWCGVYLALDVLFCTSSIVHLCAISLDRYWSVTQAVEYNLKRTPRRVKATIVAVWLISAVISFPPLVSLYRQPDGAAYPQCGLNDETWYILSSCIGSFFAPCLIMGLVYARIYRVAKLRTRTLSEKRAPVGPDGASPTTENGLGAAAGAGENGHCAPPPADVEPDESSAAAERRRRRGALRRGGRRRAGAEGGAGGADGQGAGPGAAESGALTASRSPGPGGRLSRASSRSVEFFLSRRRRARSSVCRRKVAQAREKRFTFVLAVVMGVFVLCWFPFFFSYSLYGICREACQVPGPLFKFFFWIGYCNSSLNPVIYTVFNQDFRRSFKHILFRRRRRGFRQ

[16] = target: D(3) dopamine receptor (Homo sapiens) (UniProt P35462); test: Activity at dopamine D3 receptor (unknown origin) at 10 uM
Sequence of D(3) dopamine receptor (Homo sapiens) (P35462 whole entry): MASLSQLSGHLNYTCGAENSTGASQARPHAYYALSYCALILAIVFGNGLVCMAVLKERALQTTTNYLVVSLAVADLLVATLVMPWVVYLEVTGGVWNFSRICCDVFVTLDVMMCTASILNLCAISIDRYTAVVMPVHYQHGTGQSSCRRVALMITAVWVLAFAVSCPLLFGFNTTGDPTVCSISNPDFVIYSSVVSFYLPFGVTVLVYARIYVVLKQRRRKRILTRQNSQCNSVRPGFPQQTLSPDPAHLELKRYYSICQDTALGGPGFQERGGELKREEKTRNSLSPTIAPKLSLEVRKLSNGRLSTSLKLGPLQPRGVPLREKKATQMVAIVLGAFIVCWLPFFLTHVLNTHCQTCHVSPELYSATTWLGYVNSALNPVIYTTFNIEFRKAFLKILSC

[17] = target: D(2) dopamine receptor (Homo sapiens) (UniProt P14416); test: Activity at dopamine D2S receptor (unknown origin) at 10 uM
Sequence of D(2) dopamine receptor (Homo sapiens) (P14416 whole entry): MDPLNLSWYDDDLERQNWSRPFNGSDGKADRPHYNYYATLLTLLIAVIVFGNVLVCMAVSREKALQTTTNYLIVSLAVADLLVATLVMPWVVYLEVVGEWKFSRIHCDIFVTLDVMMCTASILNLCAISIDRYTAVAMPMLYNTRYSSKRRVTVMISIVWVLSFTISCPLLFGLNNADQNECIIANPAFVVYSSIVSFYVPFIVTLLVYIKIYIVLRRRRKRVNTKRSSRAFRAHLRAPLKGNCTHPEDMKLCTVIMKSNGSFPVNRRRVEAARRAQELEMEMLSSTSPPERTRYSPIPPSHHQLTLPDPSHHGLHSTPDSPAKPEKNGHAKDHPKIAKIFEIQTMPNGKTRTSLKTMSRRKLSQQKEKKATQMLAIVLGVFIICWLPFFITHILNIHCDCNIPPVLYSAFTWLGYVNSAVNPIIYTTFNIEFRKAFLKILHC

[18] = target: Histamine H1 receptor (Homo sapiens) (UniProt P35367); test: Activity at histamine H1 receptor (unknown origin) at 10 uM
Sequence of Histamine H1 receptor (Homo sapiens) (P35367 whole entry): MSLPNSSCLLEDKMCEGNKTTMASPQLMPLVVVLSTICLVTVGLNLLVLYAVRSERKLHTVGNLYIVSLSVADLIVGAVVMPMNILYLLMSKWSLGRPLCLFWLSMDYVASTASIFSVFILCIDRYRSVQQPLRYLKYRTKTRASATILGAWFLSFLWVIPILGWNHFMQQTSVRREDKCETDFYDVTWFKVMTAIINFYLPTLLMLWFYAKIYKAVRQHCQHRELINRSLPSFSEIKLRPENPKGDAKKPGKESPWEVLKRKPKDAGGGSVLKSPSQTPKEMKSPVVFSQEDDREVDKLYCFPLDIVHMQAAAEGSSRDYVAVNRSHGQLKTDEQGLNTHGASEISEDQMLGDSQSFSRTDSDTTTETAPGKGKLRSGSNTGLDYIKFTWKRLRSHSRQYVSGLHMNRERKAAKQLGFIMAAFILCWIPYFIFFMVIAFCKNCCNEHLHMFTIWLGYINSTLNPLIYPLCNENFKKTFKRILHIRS

T1 sequence (Q92847 whole entry): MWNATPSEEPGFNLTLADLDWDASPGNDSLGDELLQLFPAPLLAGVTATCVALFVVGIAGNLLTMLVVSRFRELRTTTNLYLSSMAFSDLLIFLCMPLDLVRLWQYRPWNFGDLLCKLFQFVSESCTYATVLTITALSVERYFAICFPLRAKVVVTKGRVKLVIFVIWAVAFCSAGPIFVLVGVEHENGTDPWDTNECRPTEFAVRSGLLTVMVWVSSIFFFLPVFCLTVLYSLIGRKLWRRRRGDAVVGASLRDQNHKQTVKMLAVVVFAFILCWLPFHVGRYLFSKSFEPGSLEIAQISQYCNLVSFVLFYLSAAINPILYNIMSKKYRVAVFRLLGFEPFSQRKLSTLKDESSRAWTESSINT

Row | Compound | Ki [1] | pKb [2] | Ratio [3] | CLint scaled [4] | Papp [5] | Ratio [6] | also measured
1 | COc1ccc(CC(=O)N2CCC3(CC2)CN([C@@H]2CCc4cc(-c5ncccn5)ccc42)C3)nc1 | 25.1 nM | 6.18 |  |  |  |  | 
2 | COc1ccc(CC(=O)N2CCC3(CC2)CN([C@@H]2CCc4cc(-c5ncc(C)cn5)ccc42)C3)nc1 | 85.1 nM | 5.86 |  |  |  |  | 
3 | COc1ccc(CC(=O)N2CCC3(CC2)CN([C@@H]2CCc4cc(-c5nccc(C)n5)ccc42)C3)nc1 | 50.1 nM | 6.09 | 3.7 | 17 mL/min/kg | 10 ×10⁻⁶ cm/s | 20 | 
4 | COc1ccc(CC(=O)N2CCC3(CC2)CN([C@@H]2CCc4cc(-c5ccncn5)ccc42)C3)nc1 |  | 6.08 | 5.4 | 82 mL/min/kg | 15 ×10⁻⁶ cm/s |  | 
5 | Cc1cc(-c2ccc3c(c2)CC[C@H]3N2CC3(CCN(C(=O)Cc4cn5cc(C)sc5n4)CC3)C2)ncn1 [PF-5190457] | 6.61 nM | 5.71 | 7.2 | 21 mL/min/kg | 5 ×10⁻⁶ cm/s | 266 | IC50 [7]: 3700 nM; Ki [8]: 6.61 nM; Fa [9]: 100%; inhibition [10]: inactive; Activity [11]: inactive; IC50 [12]: 6900 nM
6 | COc1ccc(CC(=O)N2CCC3(CC2)CN([C@@H]2CCc4cc(-c5cc(C)ncn5)ccc42)C3)nc1 |  | 5.66 |  |  |  |  | 
7 | Cc1cn2cc(CC(=O)N3CCC4(CC3)CN([C@@H]3CCc5cc(-c6ccc(C(N)=O)nc6)ccc53)C4)nc2s1 |  | 6.48 | > 18.2 |  |  |  | 
8 | COc1ccc(CC(=O)N2CCC3(CC2)CN([C@@H]2CCc4cc(-c5ncccn5)ccc42)C3)cc1 |  | 5.94 |  |  |  |  | Activity [13]: Active; Activity [14]: Active; Activity [15]: Active; Activity [16]: Active; Activity [17]: Active; Activity [18]: Active
9 | Cc1cn2cc(CC(=O)N3CCC4(CC3)CN([C@@H]3CCc5cc(-c6ncccn6)ccc53)C4)nc2s1 | 6.61 nM | 6.41 | 5.4 | 18 mL/min/kg | 11 ×10⁻⁶ cm/s | 47 | Ki [8]: 4.57 nM

From ChEMBL document CHEMBL3286150, “Discovery of PF-5190457, a Potent, Selective, and Orally Bioavailable Ghrelin Receptor Inverse Agonist Clinical Candidate” (ACS Med Chem Lett, 2014)
